From PMC10668576 (RSC Advances, 2023)
Converted amounts (≈) assume the structure as drawn.

Experiments:
[1] = tested on: Bacillus cereus; assay: Disk diffusion inhibition zones; format: cell-based; conditions: 24 h
Summary of the method: (§1)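 Test compound was dissolved in DMSO at 1000 μg mL−1 and soaked onto sterile 6 mm filter-paper discs. Discs were placed on Mueller–Hinton agar inoculated with fresh cultures suspended in sterile physiological water, then incubated at 37 °C for 24 h. DMSO discs served as negative control, with azithromycin (30 mg mL−1) as reference. Clear-zone width was read in mm with a transparent ruler.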

[2] = tested on: Staphylococcus aureus; assay: Disk diffusion inhibition zones; format: cell-based; conditions: 24 h
Summary of the method: as §1

[3] = tested on: Staphylococcus epidermidis; assay: Disk diffusion inhibition zones; format: cell-based; conditions: 24 h
Summary of the method: as §1

[4] = tested on: Klebsiella pneumoniae; assay: Disk diffusion inhibition zones; format: cell-based; conditions: 24 h
[5] = tested on: Escherichia coli; assay: Disk diffusion inhibition zones; format: cell-based; conditions: 24 h
Summary of the method: as §1

[6] = tested on: Stenotrophomonas maltophilia; assay: Disk diffusion inhibition zones; format: cell-based; conditions: 24 h
Summary of the method: as §1

[7] = tested on: Aeromonas sobria; assay: Disk diffusion inhibition zones; format: cell-based; conditions: 24 h
Summary of the method: as §1

[8] = tested on: Pseudomonas aeruginosa; assay: Disk diffusion inhibition zones; format: cell-based; conditions: 24 h
Summary of the method: as §1

[9] = tested on: Bacillus cereus; assay: Minimum inhibitory concentration, serial dilution; format: cell-based
Summary of the method: (§2)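 Inoculum was 10^6 cfu mL−1, incubated at 37 °C for 18–24 h. Wells were inspected for presence or absence of growth, and MIC was taken as the lowest concentration preventing growth. Each organism was tested on three separate occasions.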

[10] = tested on: Staphylococcus aureus; assay: Minimum inhibitory concentration, serial dilution; format: cell-based; conditions: Muller Hinton broth, 37 °C, 18 to 24 h
Summary of the method: as §2

[11] = tested on: Staphylococcus epidermidis; assay: Minimum inhibitory concentration, serial dilution; format: cell-based
Summary of the method: as §2

[12] = tested on: Klebsiella pneumoniae; assay: Minimum inhibitory concentration, serial dilution; format: cell-based
[13] = tested on: Escherichia coli; assay: Minimum inhibitory concentration, serial dilution; format: cell-based
Summary of the method: as §2

[14] = tested on: Stenotrophomonas maltophilia; assay: Minimum inhibitory concentration, serial dilution; format: cell-based
Summary of the method: as §2

[15] = tested on: Aeromonas sobria; assay: Minimum inhibitory concentration, serial dilution; format: cell-based
Summary of the method: as §2

[16] = tested on: Pseudomonas aeruginosa; assay: Minimum inhibitory concentration, serial dilution; format: cell-based
Summary of the method: as §2

[17] = tested on: burn wounds; assay: Burn healing assay in rats; format: in vivo, albino Wistar female rats; conditions: 1% cream, one application per 24 h on burn wound, n = 3
[18] = Acute parenteral toxicity in rats; format: in vivo; conditions: 0.5 to 50 mg per kg body weight, 14 days observation
Summary of the method: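 Single parenteral dose of test compound dissolved in ethanol with gentle heating, given by tuberculin syringe following OECD 425 to female albino Wistar rats (190 ± 20 g), 3 per dose, at 0.5, 1, 10, 30 or 50 mg kg−1. Controls were ethanol-injected and non-injected rats. Rats were observed every 30 min for 6 h, then through 24 h and daily to 14 days. Organs were examined macroscopically and weighed on day 15.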

Row | MIC [10] | Compound | zone of inhibition at 1000 µg/mL [1] | zone of inhibition at 1000 µg/mL [2] | zone of inhibition at 1000 µg/mL [3] | zone of inhibition at 1000 µg/mL [4] | zone of inhibition at 1000 µg/mL [5] | zone of inhibition at 1000 µg/mL [6] | zone of inhibition at 1000 µg/mL [7] | zone of inhibition at 1000 µg/mL [8] | MIC [9] | MIC ([10]; Staphylococcus aureus) | MIC [11] | MIC [12] | MIC [13] | MIC [14] | MIC [15] | MIC [16] | Day utilized for recovery [17] | Mortality [18] | Signs of toxicity [18]
1 |  | O=C(O)c1cc(N=Nc2nccs2)ccc1O [Compound 3, 2-Hydroxy-5-(thiazol-2-yldiazenyl)benzoic acid] | 10 ± 0.03 mm | 12 ± 0.23 mm | 14 ± 0.25 mm | 11 ± 0.31 mm | 9 mm | 8 ± 0.11 mm | 10 ± 0.31 mm | 10 ± 0.33 mm | 20 µg/mL (≈ 80.2 µM) | 10 µg/mL (≈ 40.1 µM) | 10 µg/mL (≈ 40.1 µM) | 80 µg/mL (≈ 321 µM) | 60 µg/mL (≈ 241 µM) | 40 µg/mL (≈ 160 µM) | 20 µg/mL (≈ 80.2 µM) | 80 µg/mL (≈ 321 µM) |  |  | 
2 |  | O=C(Nc1nccs1)c1cc(N=Nc2nccs2)ccc1O [Compound 3a, 2-Hydroxy-N-(thiazol-2-yl)-5-(thiazol-2-yldiazenyl)benzamide] | 10 ± 0.23 mm | 13 ± 0.21 mm | 18 ± 0.26 mm | 13 ± 0.22 mm | 9 ± 0.33 mm | 9 ± 0.28 mm | 10 ± 0.15 mm | 9 mm | 100 µg/mL (≈ 302 µM) | 10 µg/mL (≈ 30.2 µM) | 80 µg/mL (≈ 241 µM) | 200 µg/mL (≈ 604 µM) | 80 µg/mL (≈ 241 µM) | 60 µg/mL (≈ 181 µM) | 40 µg/mL (≈ 121 µM) | 60 µg/mL (≈ 181 µM) | 26 days | no occurrences of mortality | did not display any noteworthy signs of toxicity
3 |  | O=C(Nc1nc2ccccc2s1)c1cc(N=Nc2nccs2)ccc1O [Compound 3b, N-(Benzo[d]thiazol-2-yl)-2-hydroxy-5-(thiazol-2-yldiazenyl)benzamide] | 10 ± 0.33 mm | 13 ± 0.58 mm | 14 ± 0.23 mm | 14 ± 0.28 mm | 9 ± 0.14 mm | 10 ± 0.04 mm | 10 ± 0.28 mm | 9 mm | 80 µg/mL (≈ 210 µM) | 20 µg/mL (≈ 52.4 µM) | 10 µg/mL (≈ 26.2 µM) | 80 µg/mL (≈ 210 µM) | 20 µg/mL (≈ 52.4 µM) | 20 µg/mL (≈ 52.4 µM) | 10 µg/mL (≈ 26.2 µM) | 40 µg/mL (≈ 105 µM) | 24 days | no occurrences of mortality | did not display any noteworthy signs of toxicity
4 |  | O=C(Nc1ccc(S(=O)(=O)c2nccs2)cc1)c1cc(N=Nc2nccs2)ccc1O [Compound 3c, 2-Hydroxy-5-(thiazol-2-yldiazenyl)-N-(4-(thiazol-2-ylsulfonyl)phenyl)benzamide] | 10 ± 0.13 mm | 16 ± 0.09 mm | 12 ± 0.43 mm | 12 ± 0.11 mm | 9 ± 0.16 mm | 9 ± 0.21 mm | 10 ± 0.33 mm | 9 ± 0.33 mm |  | 10 µg/mL (≈ 21.2 µM) | 40 µg/mL (≈ 84.8 µM) |  | 20 µg/mL (≈ 42.4 µM) | 40 µg/mL (≈ 84.8 µM) | 40 µg/mL (≈ 84.8 µM) |  | 27 days | no occurrences of mortality | did not display any noteworthy signs of toxicity
5 | 20 µg/mL (≈ 26.7 µM) | CC[C@H]1OC(=O)[C@H](C)[C@@H](O[C@H]2C[C@@](C)(OC)[C@@H](O)[C@H](C)O2)[C@H](C)[C@@H](O[C@@H]2O[C@H](C)C[C@H](N(C)C)[C@H]2O)[C@](C)(O)C[C@@H](C)CN(C)[C@H](C)[C@@H](O)[C@]1(C)O [azithromycin, reference compound] | 11 ± 0.31 mm | 15 ± 0.09 mm | 11 ± 0.32 mm | 20 ± 0.26 mm | 7 ± 0.32 mm | 10 ± 0.02 mm | 18 ± 0.41 mm | 7 ± 0.14 mm | 80 µg/mL (≈ 107 µM) | 40 µg/mL (≈ 53.4 µM) | 80 µg/mL (≈ 107 µM) | 60 µg/mL (≈ 80.1 µM) | 20 µg/mL (≈ 26.7 µM) | 40 µg/mL (≈ 53.4 µM) | 20 µg/mL (≈ 26.7 µM) |  |  |  | 
